Results: the EternaBench riboswitch data

System: MS2 coat protein
Assay: apparent Kd, MS2 coat protein; higher = weaker binding; RNA-MaP array; FMN 200 µM where present
Method in brief: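 Stalled E. coli RNA polymerase transcribed the designs on Illumina sequencing-chip clusters. SNAP-549-labelled MS2 coat protein was titrated from 0.7 or 1.5 nM, doubling to 3 µM, without and then with constant ligand, in 100 mM Tris-HCl pH 7.5, 80 mM KCl, 4 mM MgCl2, BSA, DTT, yeast tRNA and Tween-20. Per-cluster binding curves were fitted to green signal normalised to red-channel RNA signal and control-cluster median Fmax. The apparent Kd is the median of the filtered fits.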

[1] = designed as: ON switch for flavin mononucleotide, no ligand
[2] = ligand present: flavin mononucleotide, designed as: ON switch for flavin mononucleotide
[3] = designed as: OFF switch for flavin mononucleotide, no ligand
[4] = ligand present: flavin mononucleotide, designed as: OFF switch for flavin mononucleotide

| Sequence | apparent Kd [1] | apparent Kd [2] | apparent Kd [3] | apparent Kd [4] |
| --- | --- | --- | --- | --- |
| UGCCUGAGUCGAGGAUAUUAUGGAUCCUCUAAUACAUGAGGAUCACCCAUGUAAUUAAUUAUACAUGAGAAGGUGACUCAGGCU | 529 nM | 488 nM | – | – |
| GUCCCAGCUGAGGAUAUUAUCUGGCUCGACCGAUAAGAAGGCAGUACAUGAGGAUCACCCAUGUGGUUCGUUCG | – | – | 31.5 nM | 70.7 nM |
| GCGUUUACGGUUGACACUUAGCGAGAGGAUAUGGAAAACAAGACAUGAGGAUCACCCAUGUACUAUCAGAAGGCUCGAGUACGC | 8.65 nM | 5.29 nM | – | – |
| UUAUUAGCAGGAUAUAUCCACGACCACAUGAGGAUCACCCAUGUGGCCGCUUGAGGUUGUAUAGAAGGGCUUUAUU | – | – | 15.3 nM | 14.6 nM |
| UUUGGGCCUGUGAGGAUAUGCCCGGGUAAAUUUGGGCAGAAGGCACAUGAGGAUCACCCAUGUAAGGGCCCGGG | – | – | 31.5 nM | 21.4 nM |
| UUAUUAGCAGGAUAUAUCCAGGAUUACAUGAGGAUCACCCAUGUGACCGCUUGAGAUUCUAUAGAAGGGCUUUAUU | – | – | 29.6 nM | 29.8 nM |
| GCACGGCAUGUAGGAUAUGCAUAGCAUUGCUAUGCAGAAGGACAUGAGGAUCACCCAUGUAUGUAUUCCAUACAAUUCCCGUGC | – | – | 5.86 nM | 12 nM |
| GAGUGGCAAGGAUAUACAGUGGAGAGGAUGGCAAGAGGUGGACAUGAGGAUCACCCAUGUAGAAGGUGCAGAGA | – | – | 154 nM | 235 nM |
| GGGUUCAUGUAAGGAUAUGUAUUGUUAAUCGGAGCAGAAGGUACAUGAGGAUCACCCAUGUCAACCUAGAGCAGGGCUUCUUAA | – | – | 23.7 nM | 45.2 nM |
| GAUAGGACAGAGAAGGACAUGGCUAGAGAUACUAGCAUAUGAACCUUCACAUGAGGAUCACCCAUGUAGGAUAUCUGUCCUAUC | – | – | 3.8 nM | 4.86 nM |
| AAAUGAUGAGGAUAUACAUGAGGAUCACCCAUGUGUAAAAAUAAAUACACAAAAGAAAGUAGAAGGCAUCAAAA | – | – | 31.6 nM | 124 nM |
| UUGUAGUACGUAGGAUAUCAAUGAGGAUCACCCUGAGAAGGACGUGAGGACAUGAGGAUCACCCAUGUGGAUCACCCAUGUCAU | – | – | 191 nM | 145 nM |
| UGAUCGAAAGAUCAUAGAUUCUGCUAGGAUAUGCAGGAGUUGCGCUUUACAUGAGGAUCACCCAUGUAGAAGGAGUAGAGUCUA | – | – | 6.77 nM | 8.88 nM |
| CGUGCUAUGUAGAAGGCAGAUCUGAUUCAGAUCUGAGGAUAUACAUGAGGAUCACCCAUGUUAUGCACCAGCACGAGAGUGCAC | – | – | – | 11.5 nM |
| GUGCACACUCGAGGAUAUCGGAGAGUUCUCCUUCGAGAAGGCGAUUCGUGCCGUGUUAUUCUGGACAUGAGGAUCACCCAUGUG | 84.2 nM | 32.4 nM | – | – |
| AAUCUGUGAGGAUAUGGUGAGUAGUGCCUGAGCGCUGCUCACCAGAAGGCACAUGAGGAUCACCCAUGUAUGAC | – | – | 34.2 nM | 153 nM |
| UGUUGUAUUACAGGAUAUCUAUGAUUUUUAUAUAGAGAAGGGUAUUCACAUGAGGAUCACCCAUGUAUAUACGAGGAAGUUGUG | 49 nM | 56 nM | – | – |
| AGGUAACAUGAGGAUCACCCAUGUCAGGAUAUCAGUAAGAUGAGAAUAGAGUAGAGUAUGAGAAGGGACUAUAU | – | – | 43.6 nM | 32.3 nM |
| ACGAGACUCGUGAGGAUAUCGUGUUGUAAGCAGAUCGAGAAGGCACAUGAGGAUCACCCAUGUUUACUGCCACA | – | – | 17 nM | 21.9 nM |
| UGUGUUAUUGGAGGAUAUCGAUAUCAAACAUGAGGAUCACCCAUGUUGAGGAUCACACAUGUAAAUGAGAAGGCCGACGUAGUG | 12.5 nM | 16.2 nM | – | – |
| CCUUUGAAGAUCCUGGUUUUCGACAUGAGGAUCACCCAUGUGCAGGAUAUCGUGCCGGUGCUGUGCGAGAAGGGCAGUCUCAGC | – | – | 15.1 nM | 17.9 nM |
| CUCUUGGCAGGAUAUGCUCUCUUAGACAUGAGGAUCACCCAUGUGCUCAUUCCUUCUUUUGCAGAAGGGCCUUAAC | – | – | 71.4 nM | 52.3 nM |
| CAUCUGUGAGGAUAUGGUGAGUAGUGCCUGAGCGCUGCUCACCAGAAGGCACAUGAGGAUCACCCAUGUAUGAA | – | – | 52.6 nM | 214 nM |
| CUCUUGUGAGGAUAUGCUGCUCGUCACGAAAGUGAUGAGUAGCAGAAGGCACAUGAGGAUCACCCAUGUAAAUA | – | – | 93.7 nM | 21.7 nM |
| UGUUGUAUUACAGGAUAUCUAUUAGGUUUAUUUAGAGAAGGGUAUUCACAUGAGGAUCACCCAUGUAUAUACGAGGAAGUUGUG | 56.2 nM | 63.3 nM | – | – |
| AAACCACAUGAGGAUCACCCAUGUGAUAAAAGCAUAGGAUAUCUGGAUGUGAGAGGCGGCAGAGAAGGAUGCACGC | 61.5 nM | 53.9 nM | – | – |
| GCUAAUAUUUUGUUAAAUGUAUUUUGAGAAGGCAUACACAUGAGGAUCACCCAUGUAAUUUGUAAUGAGGAUAUCAUGAUGUGC | 115 nM | 31.5 nM | – | – |
| AAACAUGUCCGAGGAUAUCUGAGAUCAUUUUCAAGAGAAGGCGGACAUGAGGAUCACCCAUGUCUCUCCUCAUCAACUCCACAU | – | – | 7.47 nM | 39.1 nM |

| Sequence | apparent Kd [1] | apparent Kd [2] | apparent Kd [3] | apparent Kd [4] |
| --- | --- | --- | --- | --- |
| UAUGUUGUUGUGAGGAUAUACUUUGUUUGGUCGUAGUAGAAGGCACAUGAGGAUCACCCAUGUAGAUUUUUGGU | – | – | 19.4 nM | 24.8 nM |
| CGGAGGUCAGGAUAUGCAUGGCGGGACUUGCGUCGUGGCGUGCAGAAGGGACAUGAGGAUCACCCAUGUGGAGG | – | – | 155 nM | 267 nM |
| UGGUGAAGUGUAGGAUAUGGAGGUGGGUUUUGGCCAGAAGGACAUGAGGAUCACCCAUGUGGUAGAGGGUUGGUGGUGGCCCGU | – | – | 16.7 nM | 15.2 nM |
| UGUGUGUUUGUGAGGAUAUGCGCGCGGAAAUGUGUGUAGAAGGCACAUGAGGAUCACCCAUGUAAGGGCGCGCG | – | – | 596 nM | 439 nM |
| ACAAAAUUGAUCCAAUUUACCAACAUGAGGAUCACCCAUGUGCAGGAUAUGCUAAAGAUGAAUAAGCAGAAGGGCAAAUACAUA | – | – | 239 nM | 708 nM |
| AAACCUAUAGGAUAUACAUGAGGAUCACCCAUGUUGCGAUUUUUUAGGUAACAGAUCCGUAGAAGGGUAGGUCA | – | – | 36.4 nM | 66.6 nM |
| GGGAAGUAAGGAUAUGCUGCUCGUCACUUGCGUGAUGAGUAGCAGAAGGUACAUGAGGAUCACCCAUGUAAAGA | – | – | 29.7 nM | 26.9 nM |
| UCUUAGUCAGGAUAUACAUGAGGAUCACCCAUGUAAAAUUUUAAUUUAAUUUUAAGGUGUAGAAGGGACCAUUU | – | – | 30.6 nM | 26.2 nM |
| AGUUAAUAUCGAGGAUAUAAGUCUAAGACAUGAGGAUCACCCAUGUGUGUCUUAGAAGGCGAUAUUAACAGCAUGUUACAUGCA | 48.3 nM | 8.07 nM | – | – |
| UGGUACAUGGGAGGAUAUGGGUUGAUAACAUGAGGAUCACCCAUGUUAAAAUGCCGAAAGGCAAACUAGAAGGCCCAUGUACCU | 443 nM | 32.2 nM | – | – |
| UUGUUGUAUGUAGGAUAUGCAUAUUAUUAUUAUGCAGAAGGACAUGAGGAUCACCCAUGUAUGUUAUUAUUAUGUGUUAUGUGU | – | – | 44 nM | 71.5 nM |
| CGAAAUGAUAGAGGAUAUGUUAUACAUGAGGAUCACCCAUGUUUAAUGGGAUUAAUAAAUAUCUUACAGAAGGCUAUUCAAUCG | – | – | 32 nM | 20.7 nM |
| UAAAAUCAUGUAGGAUAUGCGUGGCGAAGCUAUGCAGAAGGACAUGAGGAUCACCCAUGUCUUAGCUAGCGUACUAGCUUAAAG | – | – | 12.9 nM | 49.7 nM |
| GGCGGAGACGUUAACAUGAGGAUCACCCAUGUCGAAGGAGAUGAGGAUAUCGUAUACGAUGUAUAUGAGAAGGCAUGGUCUGCC | 32.8 nM | 11.3 nM | – | – |
| UGGUACUAGGGAGGAUAUGGGAAGAUACAUGAGGAUCACCCAUGUUUAAGAAUGCCGAGAGGCAACUAGAAGGACCUAGUACCU | 896 nM | 63.6 nM | – | – |
| UGUGCUAUGUAGAAGGCAGAUCUGAUUCAGAUCUGAGGAUAUACAUGAGGAUCACCCAUGUUAUGCACCAGCACGAGAGUGCAA | – | – | 8.13 nM | 16 nM |
| CAGUACUGAGGAUAUACAUGAGGAUCACCCAUGUGUUCCAGCUAGGAAACUAGCAGAAGUAGAAGGCAGUACUG | – | – | 24.6 nM | 441 nM |
| UGUCUAUAUGAAGGAUAUCUAAGCAUAAACCGUAGAGAAGGUCAAUAGUACAUGAGGAUCACCCAUGUUGGGAUUGAUGGGUUU | – | – | 25.3 nM | 38.6 nM |
| UCGGCGCGAGGAUAUACGUUUGCGCGUUUUCGUUUUUGCGUACAUGAGGAUCACCCAUGUAGAAGGCGCGCCGC | – | – | 12.8 nM | 18 nM |
| ACUUAUCAUGUAGGAUAUGCGUGGCGAAGCUAUGCAGAAGGACAUGAGGAUCACCCAUGUUUUAGCGUCUGCGUACAGAUGCGU | – | – | 54 nM | 192 nM |
| ACCGAAUGAACAUGAGGAUCACCCAUGUACCCGAAAGGGAAUGAGGAUAUCGAUAGCAAAGCUAUCGAGAAGGCAUGGGUCGGU | 573 nM | 169 nM | – | – |
| GACUUGUUAGGAUAUCUUACUUUUGCAUCAUAGUAACCAUUGGAGAAGGGACAUGAGGAUCACCCAUGUUUGGU | – | – | 34.7 nM | 35 nM |
| ACGAGGGUUACAGGAUAUGAAGCUAAAACGGCGUUAGAAGGGUAUACAGAGUUACAUGAGGAUCACCCAUGUUGUGACUUCGAA | – | – | 33.6 nM | 41 nM |
| CGUAACUGCAUAGGAUAUUGUUACAUGAGGAUCACCCAUGUUUUUCGGAUUAUUUAUCUACUUAGCAAGAAGGAUGGAGUUACG | 6.82 nM | 4.74 nM | – | – |
| CACCGGCCCUAUGUGUUCUAGACAUGAGGAUCACCCAUGUAUAGAAGGGUCUUCGCGAAACGCAGACAGGAUAUGUACAGGAGU | – | – | 6.31 nM | 9.26 nM |
| GCCAGUUAUGUAGGAUAUGCGAGGCGAGCCUGAGCAGAAGGACAUGAGGAUCACCCAUGUAUUGCGGUUUAAGUUCAGAUCGCU | – | – | 17.6 nM | 23.4 nM |
| UGACGGAGCAGAGGAUAUACAUGAGGAUCACCCAUGUAAGAUCUCCAGGAAACUGGAGAUCAAAUGUAGAAGGCUGCUCCGUCA | – | – | 18.1 nM | 56 nM |
